Active and inactive are the calls of the source. The calls are words filed in the database; no cut-off is given here.
Legend:
HepG2 [1] = assay: Cell cycle arrest in human HepG2 cells assessed as accumulation at S phase at 1.2 uM after 72 hrs by propidium iodide staining-based flow cytometric analysis (reference value: 44.6%); assay type: functional
How it was run: (§1)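 Concentrations used were 0, 0.3, 0.6 and 1.2 μM in HepG2 and 0, 0.16, 0.31 and 1.25 μM in PC-3, with untreated cells as control, for 72 h. Cells were trypsinized, washed in PBS, fixed in cold ethanol at 4 °C overnight, then incubated 30 min in PBS containing RNase A and propidium iodide. DNA content was read by flow cytometry to give phase distribution.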

HepG2 [2] = assay: Induction of apoptosis in human HepG2 cells assessed as rupture of cell membrane at 1.2 uM after 48 hrs by Hoechst 33258 staining-based fluorescent microscopic analysis; assay type: functional
How it was run: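 HepG2 cells on sterile cover slips in 6-well plates exposed to 0, 0.3, 0.6 or 1.2 μM, or vehicle, for 48 h. Fixed in 4% paraformaldehyde for 10 min, PBS-washed, stained with Hoechst 33258 for 5 min. Nuclear morphology and adherent cell number viewed at 350 nm excitation / 460 nm emission. Non-treated cells served as control.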

L02 [3] = assay: Induction of apoptosis in human LO2 cells assessed as necrotic cells at 1.2 uM after 72 hrs by Annexin V-FITC/7-AAD or propidium iodide staining-based flow cytometric analysis (reference value: 1.99%); assay type: cell-based; conditions: l02, 72 h
HepG2 [4] = assay: Induction of apoptosis in human HepG2 cells assessed as viable cells at 0.6 uM after 72 hrs by Annexin V-APC/7-AAD or propidium iodide staining-based flow cytometric analysis (reference value: 90.08%); assay type: functional; conditions: HepG2, 72 h, read-out: Activity
HepG2 [5] = assay: Induction of apoptosis in human HepG2 cells assessed as reduction in Hsp70 expression levels at 2 uM after 24 hrs by membrane-based sandwich immunoassay; assay type: functional, cell-based
How it was run: (§2)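 HepG2 cells treated at 2 μM for 24 h; protein extracts prepared per the kit protocol. Relative levels of 35 apoptosis-related proteins measured with a human apoptosis antibody array.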

HepG2 [6] = assay: Induction of apoptosis in human HepG2 cells assessed as viable cells at 0.3 uM after 72 hrs by Annexin V-APC/7-AAD or propidium iodide staining-based flow cytometric analysis (reference value: 90.08%); assay type: functional; conditions: HepG2, 72 h, read-out: Activity
HepG2 [7] = assay: Cell cycle arrest in human HepG2 cells assessed as accumulation at S phase after 72 hrs by propidium iodide staining-based flow cytometric analysis; assay type: functional; how it was run: as §1
HepG2 [8] = assay: Cell cycle arrest in human HepG2 cells assessed as accumulation at G1 phase at 0.3 uM after 72 hrs by propidium iodide staining-based flow cytometric analysis (reference value: 34%); assay type: functional; how it was run: as §1
HepG2 [9] = assay: Cell cycle arrest in human HepG2 cells assessed as accumulation at G2/M phase at 0.3 uM after 72 hrs by propidium iodide staining-based flow cytometric analysis (reference value: 21.4%); assay type: functional; how it was run: as §1
L02 [10] = assay: Induction of apoptosis in human LO2 cells assessed as necrotic cells at 50 uM after 72 hrs by Annexin V-FITC/7-AAD or propidium iodide staining-based flow cytometric analysis (reference value: 1.99%); assay type: cell-based; conditions: l02, 72 h
HepG2 [11] = assay: Induction of apoptosis in human HepG2 cells assessed as reduction in HO-2 expression levels at 2 uM after 24 hrs by membrane-based sandwich immunoassay; assay type: functional, cell-based; how it was run: as §2
L02 [12] = assay: Induction of apoptosis in human LO2 cells assessed as late apoptotic cells at 50 uM after 72 hrs by Annexin V-FITC/7-AAD or propidium iodide staining-based flow cytometric analysis (reference value: 0.11%); assay type: cell-based; conditions: l02, 72 h
HepG2 [13] = assay: Cell cycle arrest in human HepG2 cells assessed as accumulation at S phase at 0.6 uM after 72 hrs by propidium iodide staining-based flow cytometric analysis (reference value: 44.6%); assay type: functional; how it was run: as §1
L02 [14] = assay: Induction of apoptosis in human LO2 cells assessed as necrotic cells at 1.25 uM after 72 hrs by Annexin V-FITC/7-AAD or propidium iodide staining-based flow cytometric analysis (reference value: 1.99%); assay type: cell-based; conditions: l02, 72 h
PC-3 [15] = assay: Induction of apoptosis in human PC3 cells assessed as early apoptotic cells at 1.25 uM after 72 hrs by Annexin V-APC/7-AAD or propidium iodide staining-based flow cytometric analysis (reference value: 4.09%); assay type: functional
PC-3 [16] = assay: Induction of apoptosis in human PC3 cells assessed as early apoptotic cells at 0.16 uM after 72 hrs by Annexin V-APC/7-AAD or propidium iodide staining-based flow cytometric analysis (reference value: 4.09%); assay type: functional
PC-3 [17] = assay: Induction of apoptosis in human PC3 cells after 72 hrs by Annexin V-APC/7-AAD or propidium iodide staining-based flow cytometric analysis; assay type: functional, cell-based
PC-3 [18] = assay: Cell cycle arrest in human PC3 cells assessed as accumulation at G2/M phase at 1.25 uM after 72 hrs by propidium iodide staining-based flow cytometric analysis (reference value: 10.19%); assay type: functional; how it was run: as §1
PC-3 [19] = assay: Induction of apoptosis in human PC3 cells assessed as reduction in mitochondrial membrane potential after 48 hrs by JC-1 staining-based flow cytometric analysis; assay type: functional, cell-based
How it was run: (§3)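 After overnight culture, PC-3 cells were treated in triplicate with 0, 0.16, 0.31 or 1.25 μM, or vehicle, for 48 h. They were then loaded with JC-1, and the proportion with depolarized mitochondrial membrane potential was counted by flow cytometry.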

PC-3 [20] = assay: Cell cycle arrest in human PC3 cells assessed as accumulation at S phase at 1.25 uM after 72 hrs by propidium iodide staining-based flow cytometric analysis (reference value: 36.46%); assay type: functional; how it was run: as §1
PC-3 [21] = assay: Induction of apoptosis in human PC3 cells assessed as viable cells at 1.25 uM after 72 hrs by Annexin V-APC/7-AAD or propidium iodide staining-based flow cytometric analysis (reference value: 88.74%); assay type: functional; conditions: PC-3, 72 h, read-out: Activity
PC-3 [22] = assay: Induction of apoptosis in human PC3 cells assessed as reduction in mitochondrial membrane potential at 0.31 uM after 48 hrs by JC-1 staining-based flow cytometric analysis (reference value: 1.86%); assay type: functional; parameters: scale not given: the % may be the effect or the level left; how it was run: as §3
PC-3 [23] = assay: Induction of apoptosis in human PC3 cells assessed as chromatin condensation at 0.16 to 1.25 uM after 48 hrs by Hoechst 33258 staining-based fluorescent microscopic analysis; assay type: functional, cell-based
How it was run: (§4)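 PC-3 cells grown on sterile cover slips were exposed to 0, 0.16, 0.31 or 1.25 μM, or vehicle, for 48 h. Then fixed with 4% paraformaldehyde for 10 min, washed twice in PBS, stained with Hoechst 33258 for 5 min and washed again. Nuclei imaged at 350 nm excitation and 460 nm emission.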

PC-3 [24] = assay: Cell cycle arrest in human PC3 cells assessed as accumulation at G1 phase at 0.31 uM after 72 hrs by propidium iodide staining-based flow cytometric analysis (reference value: 53.36%); assay type: functional; how it was run: as §1
PC-3 [25] = assay: Cell cycle arrest in human PC3 cells assessed as accumulation at G1 phase at 0.16 uM after 72 hrs by propidium iodide staining-based flow cytometric analysis (reference value: 53.36%); assay type: functional; how it was run: as §1
PC-3 [26] = assay: Induction of apoptosis in human PC3 cells assessed as reduction in adherent cells at 0.16 to 1.25 uM after 48 hrs by Hoechst 33258 staining-based fluorescent microscopic analysis; assay type: functional, cell-based; how it was run: as §4
PC-3 [27] = assay: Induction of apoptosis in human PC3 cells assessed as early apoptotic cells at 0.31 uM after 72 hrs by Annexin V-APC/7-AAD or propidium iodide staining-based flow cytometric analysis (reference value: 4.09%); assay type: functional

O=C(NCCCOc1no[n+]([O-])c1S(=O)(=O)c1ccccc1)[C@H]1O[C@@H](Oc2cc3oc(-c4ccc(OCc5ccccc5)cc4)cc(=O)c3c(O)c2OCc2ccccc2)[C@H](O)[C@@H](O)[C@@H]1O
Activity (HepG2 [1]): 69.63%
Activity (HepG2 [2]): Active
Activity (L02 [3]): 1.53%
viability at 0.6 µM (HepG2 [4]): 64.6%
Activity (HepG2 [5]): Active
viability at 0.3 µM (HepG2 [6]): 79.6%
Activity (HepG2 [7]): Dose-dependent effect
Activity (HepG2 [8]): 32.13%
Activity (HepG2 [9]): 20.73%
Activity (L02 [10]): 2.27%
Activity (HepG2 [11]): Active
Activity (L02 [12]): 9.83%
Activity (HepG2 [13]): 50.45%

COc1ccc(-c2cc(=O)c3c(O)c(OC)c(O[C@@H]4O[C@H](C(=O)NCCOc5no[n+]([O-])c5S(=O)(=O)c5ccccc5)[C@@H](O)[C@H](O)[C@H]4O)cc3o2)cc1
Activity (L02 [14]): 1.32%
Activity (PC-3 [15]): 14.91%
Activity (PC-3 [16]): 3.71%
Activity (PC-3 [17]): Dose-dependent effect
Activity (PC-3 [18]): 9.1%
Activity (PC-3 [19]): Dose-dependent effect
Activity (PC-3 [20]): 50.41%
viability at 1.25 µM (PC-3 [21]): 36.3%
Activity (PC-3 [22]): 35.91%
Activity (PC-3 [23]): Active
Activity (PC-3 [24]): 43.22%
Activity (PC-3 [25]): 50.05%
Activity (PC-3 [26]): Active
Activity (PC-3 [27]): 13.2%

Reference: ChEMBL document CHEMBL4052629, “Scutellarin derivatives as apoptosis inducers: Design, synthesis and biological evaluation” (Eur J Med Chem, 2017)
